Calls of active or inactive are those of the source. No cut-off for these calls is given here.

Data set [1] concerns Pseudomonas aeruginosa. Briefly: Antimicrobial activity against Pseudomonas aeruginosa PAO1 assessed as microbial growth inhibition at 50 uM incubated for 20 hrs by broth microdilution method. It is filed as functional, organism-based. A digest of the protocol: (§1)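 Overnight cultures in cation-adjusted Mueller-Hinton broth, subcultured 1:100; log-phase cells at final 1×10^5 cfu/mL exposed to sulfonamide at final 0.05 mM (from 10 mM DMSO stock) for 20 h at 37 °C. OD550 read after shaking. Growth expressed as percent of 0.5% DMSO control wells. Screened at least twice.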
(Broth dilution looks for growth in wells or tubes with falling amounts of substance.)

Data set [2] has as its system Stenotrophomonas maltophilia. Briefly: Inhibition of biofilm formation in Stenotrophomonas maltophilia K279a clinical isolate of rpf-1 subpopulation at 0.05 mM incubated for 24 hrs by crystal violet method. The class given is functional, organism-based. An outline of the steps: (§2)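 Crystal violet assay in LB: log-phase bacteria at final 1×10^5 cfu/mL with sulfonamide at final 0.05 mM, 24 h at 37 °C. Biomass read at OD620, then wells washed, biofilm heat-fixed 65 °C 15 min, stained 0.1% crystal violet 15 min, dye eluted in 30% acetic acid, OD550 read. Neat DMSO control taken as 100%. Duplicates, at least two independent experiments; one-way ANOVA.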

Data set [3] relates to Acinetobacter baumannii. Briefly: Antimicrobial activity against Acinetobacter baumannii ATCC 15308 assessed as microbial growth inhibition at 50 uM incubated for 20 hrs by broth microdilution method. The class given is functional, organism-based. A digest of the protocol: as §1
Data set [4] has as its system Pseudomonas aeruginosa. Briefly: Potentiation of colistin-induced antibacterial activity against Pseudomonas aeruginosa assessed as colistin MIC at 50 uM incubated for 20 hrs by susceptibility testing (reference value: 1 to 2 ug/ml). It is filed as functional. An outline of the steps:
(§3)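 Colistin MIC by broth microdilution in cation-adjusted Mueller-Hinton broth, log-phase cells at final 5×10^5 cfu/mL. Two-fold colistin dilutions in duplicate with sulfonamide at final 0.05 mM (from 10 mM DMSO stock); 20 h at 37 °C. OD550 read. MIC taken as the lowest colistin level reducing growth ≥80% versus growth control. At least two replicates.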

Data set [5] deals with Stenotrophomonas maltophilia. Briefly: Potentiation of colistin-induced antibacterial activity against Stenotrophomonas maltophilia K279a infected in Galleria mellonella larva at 50 uM. The class given is functional, organism-based. A digest of the protocol:
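Larvae 300–400 mg, at least 15 per group, infected in last proleg with 1×10^4 cfu S. maltophilia K279a in PBS. After 60 min at 37 °C, chilled 15 min on ice, then injected with 5 μL PBS holding colistin at final 0.5 μg/mL, sulfonamide at final 50 μM, or both; 0.5% DMSO vehicle control. Kept at 37 °C, survival scored every 24 h for Kaplan-Meier curves. At least two larval batches.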

Data set [6] in a line: Toxicity in Galleria mellonella larva assessed as larval survival at 50 uM.
Data set [7] has as its system Burkholderia multivorans. Briefly: Potentiation of colistin-induced antibacterial activity against Burkholderia multivorans B10 assessed as colistin MIC at 50 uM incubated for 20 hrs by susceptibility testing (Rvb > 128 ug/ml). It is filed as functional. A digest of the protocol: as §3
In data set [8] the test system is Burkholderia multivorans. Briefly: Inhibition of biofilm formation in Burkholderia multivorans B10 at 0.05 mM incubated for 24 hrs by crystal violet method relative to control. It is filed as functional. The conditions noted are these: B10, 24 h. An outline of the steps: as §2
For data set [9], the system named is Escherichia coli. Briefly: Antimicrobial activity against Escherichia coli ATCC 9637 assessed as microbial growth inhibition at 50 uM incubated for 20 hrs by broth microdilution method. It is filed as functional, organism-based. A digest of the protocol: as §1
The subject of data set [10] is Pseudomonas aeruginosa. Briefly: Inhibition of biofilm formation in Pseudomonas aeruginosa PAO1 at 0.05 mM incubated for 24 hrs by crystal violet method. It is filed as functional, organism-based. An outline of the steps: as §2
A short description of data set [11]: Toxicity in Galleria mellonella larva assessed as larval survival at 50 uM in presence of colistin.
The next data set relates to Burkholderia cenocepacia. Briefly: Potentiation of colistin-induced antibacterial activity against Burkholderia cenocepacia 289 assessed as colistin MIC at 50 uM incubated for 20 hrs by susceptibility testing (Rvb > 256 ug/ml). It is filed as functional. A digest of the protocol: as §3
The test system of data set [12] is Escherichia coli. Briefly: Potentiation of colistin-induced antibacterial activity against Escherichia coli ATCC 9637 assessed as colistin MIC at 50 uM incubated for 20 hrs by susceptibility testing (reference value: 0.125 to 0.25 ug/ml). It is filed as functional. An outline of the steps:
as §3

The subject of data set [13] is Burkholderia cepacia. Briefly: Potentiation of colistin-induced antibacterial activity against Burkholderia cepacia R6193 assessed as colistin MIC at 50 uM incubated for 20 hrs by susceptibility testing (Rvb > 256 ug/ml). It is filed as functional. A digest of the protocol: as §3
Data set [14] has as its system Stenotrophomonas maltophilia. Briefly: Potentiation of colistin-induced antibacterial activity against Stenotrophomonas maltophilia K279a assessed as colistin MIC at 50 uM incubated for 20 hrs by susceptibility testing (reference value: 2 to 8 ug/ml). The class given is functional. An outline of the steps:
as §3

For data set [15], the system named is Acinetobacter baumannii. Briefly: Potentiation of colistin-induced antibacterial activity against Acinetobacter baumannii ATCC 15308 assessed as colistin MIC at 50 uM incubated for 20 hrs by susceptibility testing (reference value: 0.25 to 0.5 ug/ml). The class given is functional. A digest of the protocol:
as §3

Data set [16] relates to Escherichia coli. Briefly: Inhibition of biofilm formation in Escherichia coli ATCC 9637 at 0.05 mM incubated for 24 hrs by crystal violet method relative to control. It is filed as functional. The conditions noted are these: ATCC 9637, 24 h. A digest of the protocol: as §2
Data set [17] has as its system Stenotrophomonas maltophilia. Briefly: Antimicrobial activity against Stenotrophomonas maltophilia K279a assessed as microbial growth inhibition at 50 uM incubated for 20 hrs by broth microdilution method. It is filed as functional, organism-based. An outline of the steps:
as §1

The subject of data set [18] is Burkholderia multivorans. Briefly: Antimicrobial activity against Burkholderia multivorans B10 assessed as microbial growth inhibition at 50 uM incubated for 20 hrs by broth microdilution method. It is filed as functional, organism-based. An outline of the steps: as §1
The test system of data set [19] is Acinetobacter baumannii. Briefly: Inhibition of biofilm formation in Acinetobacter baumannii ATCC 15308 at 0.05 mM incubated for 24 hrs by crystal violet method relative to control. The class given is functional. The conditions noted are these: ATCC 15308, 24 h. A digest of the protocol:
as §2

Data set [20] has as its system Burkholderia cepacia. Briefly: Inhibition of biofilm formation in Burkholderia cepacia R6193 clinical isolate at 0.05 mM incubated for 24 hrs by crystal violet method. It is filed as functional, organism-based. An outline of the steps:
as §2

In general, inhibition refers to the relative decrease from the control value, in per cent. Usually MIC stands for the lowest concentration found to suppress growth. With `CCCCCCCCCc1ccccc1C(=O)NS(=O)(=O)C(C)(C)C`, the “growth inhibition (GI)” value in the data set with Pseudomonas aeruginosa [1], in the data set with Acinetobacter baumannii [3] and in the data set on Escherichia coli [9] was “inactive” in each case. Further, the inhibition entry (in data set [2]; in the data set with Pseudomonas aeruginosa [10]) was “inactive” throughout. The MIC with Pseudomonas aeruginosa [4] is 1 µg/mL; in the data set with Burkholderia multivorans [7] it was above 128 µg/mL; with Burkholderia cenocepacia, above 256 µg/mL; with Escherichia coli [12], 0.5 µg/mL; in the data set with Burkholderia cepacia [13], above 256 µg/mL; in data set [14], 0.5 µg/mL. In the data set with Acinetobacter baumannii [15], the MIC is 0.25 µg/mL. For the same compound, the result in data set [5] was Active. The Activity entry in data set [6] and in data set [11] was “Non-Toxic” in each case. This compound also displayed an inhibition at 50 µM in the data set with Burkholderia multivorans [8] above 35%.

Turning to `CCCCCCCCCc1ccccc1C(=O)NS(=O)(=O)c1ccc(I)cc1`, the inhibition at 50 µM worked out at 68% in the data set on Escherichia coli [16] and 35% in the data set on Burkholderia multivorans [8]. Besides, the “growth inhibition (GI)” value in the data set on Pseudomonas aeruginosa [1], with Acinetobacter baumannii [3] and with Escherichia coli [9] was “inactive” in each case. The inhibition entry (in data set [2]; in the data set with Pseudomonas aeruginosa [10]) was “inactive” in each case. In addition, the “growth inhibition (GI)” value (in data set [17]; in the data set with Burkholderia multivorans [18]) was “Active” each time. In addition, the minimal inhibitory concentration (MIC) in the data set with Pseudomonas aeruginosa [4] was 8 µg/mL; with Burkholderia multivorans [7] it was above 128 µg/mL; in the data set with Burkholderia cenocepacia, above 256 µg/mL; with Escherichia coli [12] it was above 1 µg/mL; in the data set on Burkholderia cepacia [13], above 256 µg/mL; in [14] it was 4 µg/mL. The MIC in the data set with Acinetobacter baumannii [15] was 2 µg/mL. Besides, in [6], the Activity entry is “Non-Toxic”.

In the case of `CCCCCCCCCc1ccccc1C(=O)NS(C)(=O)=O`, the “growth inhibition (GI)” value with Pseudomonas aeruginosa [1], in the data set on Acinetobacter baumannii [3] and in the data set on Escherichia coli [9] was “inactive” each time. In addition, the inhibition result (in [2]; with Pseudomonas aeruginosa [10]) was “inactive” throughout. In addition, the minimum inhibitory concentration (MIC) is 1 µg/mL with Pseudomonas aeruginosa [4]; above 128 µg/mL in the data set on Burkholderia multivorans [7]; above 256 µg/mL in the data set with Burkholderia cenocepacia; 0.125 µg/mL in the data set with Escherichia coli [12]; above 256 µg/mL in the data set with Burkholderia cepacia [13]; 0.5 µg/mL in data set [14]. In the data set on Acinetobacter baumannii [15], the MIC is 0.125 µg/mL. In addition, the Activity entry in data set [6] is “Non-Toxic”.

As to `CCCCCCCCCc1ccccc1C(=O)NS(=O)(=O)c1cccc(Br)c1`, the inhibition at 50 µM in the data set on Escherichia coli [16] stood at 63%; with Acinetobacter baumannii [19] it was 1.5%; in the data set on Burkholderia multivorans [8], 41%. In addition, the “growth inhibition (GI)” value with Pseudomonas aeruginosa [1], in the data set with Acinetobacter baumannii [3] and in the data set with Escherichia coli [9] was “inactive” in each case. In addition, the inhibition entry (in [2]; with Pseudomonas aeruginosa [10]; in the data set with Burkholderia cepacia [20]) was “inactive” throughout. For the same compound, the “growth inhibition (GI)” value in [17] is “Active”. Moreover, the minimum inhibitory concentration (MIC) was 4 µg/mL in the data set with Pseudomonas aeruginosa [4]; above 128 µg/mL with Burkholderia multivorans [7]; above 256 µg/mL in the data set on Burkholderia cenocepacia; above 1 µg/mL in the data set with Escherichia coli [12]; above 256 µg/mL with Burkholderia cepacia [13]; 4 µg/mL in data set [14]. The MIC with Acinetobacter baumannii [15] stood at 1 µg/mL. For the same compound, the Activity result in data set [6] is “Non-Toxic”.

With `CCCCCCCCCc1ccccc1C(=O)NS(=O)(=O)c1ccc(Br)cc1`, the inhibition at 50 µM is above 59% in the data set on Escherichia coli [16], 8% in the data set with Acinetobacter baumannii [19] and 31% in the data set with Burkholderia multivorans [8]. The “growth inhibition (GI)” value with Pseudomonas aeruginosa [1], in the data set on Acinetobacter baumannii [3] and in the data set with Escherichia coli [9] was “inactive” each time. In addition, the inhibition result (in data set [2]; with Pseudomonas aeruginosa [10]; with Burkholderia cepacia [20]) was “inactive” each time. Also, the MIC is 8 µg/mL in the data set with Pseudomonas aeruginosa [4]; above 128 µg/mL with Burkholderia multivorans [7]; above 256 µg/mL in the data set with Burkholderia cenocepacia; above 1 µg/mL in the data set on Escherichia coli [12]; above 256 µg/mL in the data set on Burkholderia cepacia [13]; 2 µg/mL in data set [14]. In addition, in the data set with Acinetobacter baumannii [15], the MIC stood at 2 µg/mL.

Values taken from ChEMBL document CHEMBL5335788, “Synthesis and evaluation of aromatic BDSF bioisosteres on biofilm formation and colistin sensitivity in pathogenic bacteria” (Eur J Med Chem, 2023).
